# MrgX1 antagonist – antagonists of human MrgX1 receptor, primary screen, HEK293 cells, Fluo-4 calcium flux | B-score at 10 µM | BAM8-22 antagonism; stronger effect = lower value | Mas-related G-protein coupled receptor member X1 (Homo sapiens), Q96LB2 | hit rate 1.3% among 310,000 | AID 588676, 2011;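 active = calcium-response B-score plate-corrected more than 3 library SD below zero, starting fluorescence within 5 deviations, no agonist response on first addition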;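 also: peak minus trough fluorescence over baseline after final BAM8-22 challenge near maximal dose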
# Target sequence (Q96LB2 whole entry, looked up): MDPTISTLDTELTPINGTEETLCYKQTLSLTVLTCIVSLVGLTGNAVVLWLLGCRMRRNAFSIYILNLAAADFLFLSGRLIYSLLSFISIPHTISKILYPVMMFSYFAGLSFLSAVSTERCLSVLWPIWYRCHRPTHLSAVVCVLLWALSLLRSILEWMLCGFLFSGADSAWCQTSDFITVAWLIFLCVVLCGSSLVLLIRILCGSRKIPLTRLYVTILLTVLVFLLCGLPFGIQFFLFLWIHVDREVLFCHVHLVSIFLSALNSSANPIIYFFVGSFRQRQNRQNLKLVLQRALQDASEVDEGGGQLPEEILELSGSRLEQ
# RGS4 inh – RGS4 inhibitors, primary screen, cell-based, HEK293 M3R inducible RGS4, calcium flux; Fluo-4 calcium flux; stronger effect = higher value; triggered by carbachol at its EC20; hit rate 0.45% among 310,000; B-score at 10 µM; Regulator of G-protein signaling 4 (Homo sapiens), P49798;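 active = B-score, a plate-corrected calcium signal, over three deviations above library mean, with baseline fluorescence within five deviations of library mean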;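 also: RGS4 expression induced by doxycycline in cells with stable M3 receptor; B-score is computed from the integrated fluorescence ratio over baseline after carbachol; higher B-score means a larger calcium signal and so more RGS4 inhibition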
# Target sequence (P49798 whole entry, looked up): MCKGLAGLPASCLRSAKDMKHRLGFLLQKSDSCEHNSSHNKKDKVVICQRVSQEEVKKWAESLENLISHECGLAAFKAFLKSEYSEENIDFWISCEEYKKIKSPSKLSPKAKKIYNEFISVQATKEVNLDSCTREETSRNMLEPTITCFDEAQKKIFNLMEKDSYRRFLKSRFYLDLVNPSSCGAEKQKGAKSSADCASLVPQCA
# RGS4 act – RGS4 potentiators or activators, primary screen, cell-based, HEK293 M3R inducible RGS4, calcium flux | carbachol calcium flux Fluo4; stronger effect = lower value | B-score at 10 µM | hit rate 0.92% among 310,000;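 active = B-score of the integrated calcium signal more than 4 SD below the library mean, with starting fluorescence not abnormally high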;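 also: negative B-score means reduced calcium response which marks RGS4 activation or potentiation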
#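 test system = HEK293 cells with stable M3R and inducible RGS4 | schedule = recording 10 s baseline at 1 Hz, 100 s post-agonist | technique = Fluo4-AM (2 µM) calcium-flux fluorescence, kinetic read | measure = Agonist-evoked peak-minus-minimum fluorescence over baseline, integrated ratio, B score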
# MrgX1 agonist – agonists of human MrgX1 receptor, primary screen, HEK293 cells, Fluo-4 calcium flux. Mas-related G-protein coupled receptor member X1 (Homo sapiens), Q96LB2. Fluo-4 calcium fluorescence, agonist mode; stronger effect = higher value. B-score at 10 µM. hit rate 0.44% among 310,000. AID 588627, 2011;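 active = calcium response B-score plate-corrected fluorescence ratio at least 3 library SD, with starting fluorescence B-score inside 5 SD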
#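 Assay system: stable human MrgX1 HEK293 cell line. Quantity: 15,000 cells per well. Schedule: cells plated overnight, dye loaded 0.5 h 37 °C, 0.5 h room temperature. Detection: Fluo-4 NW calcium-flux fluorescence, kinetic read. Read-out basis: peak-minus-minimum fluorescence over baseline, converted to B scores. Control set: positive and negative control wells on each plate.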
# MrgX1 allo act – positive allosteric modulators of MrgX1, primary screen, HEK293 cells, Fluo-4 calcium flux. FDSS; stronger effect = higher value. hit rate 0.63% among 310,000. B-score at 10 µM. AID 588675, 2011. Mas-related G-protein coupled receptor member X1 (Homo sapiens), Q96LB2;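 active = plate-corrected calcium response at least 3 library SD above typical, normal starting fluorescence, not activating the receptor alone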;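 also: compound read alongside a low EC10 to EC30 dose of BAM8-22 agonist; peak minus trough fluorescence over baseline measured at the second addition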
# MrgX1 ag confirm – MrgX1 receptor agonists, duplicate retest, confirmation, HEK293 cells, Fluo-4 calcium flux; AID 602412, 2012; shares compounds with MrgX1 agonist; hit rate 78% among 600; activation, % at 10 µM; Fluo-4 calcium fluorescence, FDSS;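 active = calcium signal rise, corrected for plate position, at least 3 library SD high, with starting brightness within 5 such deviations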
# MrgX1 allo conf – MrgX1 positive allosteric modulators, duplicate retest, confirmation, HEK293 cells, Fluo-4 calcium flux; shares compounds with MrgX1 allo act; Fluo-4 calcium fluorescence, FDSS; activation (ratio percentage), % at 10 µM; hit rate 13% among 1,200;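 active = ratio at least 3 SD above the weak peptide control, stable starting fluorescence, no direct agonism earlier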;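 also: compound followed by low BAM8-22 agonist challenge near EC20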
# MrgX1 ant reconf – MrgX1 receptor antagonists, duplicate retest, confirmation, HEK293 cells, Fluo-4 calcium flux; shares compounds with MrgX1 antagonist; BAM8-22 calcium flux; stronger effect = lower value; remaining BAM8-22 calcium response % of control (stronger effect = lower value), % at 10 µM; hit rate 19% among 2,300;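 active = remaining agonist calcium response no higher than 100% minus 3 SD of agonist-only control wells, with starting fluorescence near control levels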;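 also: agonist BAM8-22 given at a near maximal EC90 to ECmax level; peak minus minimum fluorescence divided by baseline after agonist addition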
# HEK293 Ca flux – nonspecific calcium signal in parental HEK293, confirmation, counter-screen for MrgX1 antagonist project, parental HEK293 cells, Fluo-4 calcium flux; shares compounds with MrgX1 antagonist; Fluo-4 calcium fluorescence, FDSS; fluorescence ratio F(max-min)/F0 at 10 µM; hit rate 2% among 4,000;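 active = duplicate-averaged calcium fluorescence ratio at least three times the standard deviation of buffer wells, a nonspecific response in parental cells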
# HEK293 Ca counter – calcium response in parental HEK293 cells, primary screen, counter-screen for MrgX1 allosteric activator project, cell-based, Fluo-4 calcium flux, duplicate | Fluo-4 fluorescence ratio; stronger effect = higher value | fluorescence ratio F(max-min)/F0 at 10 µM | AID 624114, 2012 | shares compounds with MrgX1 antagonist | hit rate 0.4% among 4,000;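 active = calcium fluorescence ratio, averaged over duplicates, at least 3 SD of the buffer-well ratio, meaning a nonspecific response in receptor-free cells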;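 also: untransfected parental HEK293 lacking MrgX1 used as counterscreen for MrgX1 allosteric activators; fluorescence change taken during the second addition on a kinetic imager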
# HEK293 Ca cntr2 – calcium response in parental HEK293 cells, primary screen, counter-screen for MrgX1 agonist project, cell-based, Fluo-4 calcium flux, duplicate, agonist mode. Fluo-4 calcium fluorescence (FDSS); stronger effect = higher value. shares compounds with MrgX1 antagonist. fluorescence ratio F(max-min)/F0 at 10 µM. hit rate 8.7% among 4,000;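 active = calcium fluorescence ratio at least three times the spread of buffer wells, meaning a non-specific response in parental cells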
# Numbers without * were called inactive; i = inactive; x = no result shown; ! = repeats disagree. In the library only some 3.5% were active in any assay of this set; here they are far more common.
SMILES,MrgX1 antagonist,RGS4 inh,RGS4 act,MrgX1 agonist,MrgX1 allo act,MrgX1 allo conf,HEK293 Ca flux,HEK293 Ca counter,HEK293 Ca cntr2,others
CCCCCn1c(=O)c(C(=O)NCCc2ccccc2)c(O)c2ccccc21,-8.2*,i,i,i,7.6*,i,i,i,i,MrgX1 ant reconf=i
O=C1CCCN1CC#CCN1CCCC1,i,i,i,52*,i,x,i,i,49*,MrgX1 ag confirm=226%*
Cc1ccc(CN2CCCC(C(=O)c3sccc3C)C2)o1 (configuration not stated),i,i,i,i,i,x,x,x,x,
CSc1ncc(Cl)c(C(=O)O)n1 (tested in a mixture with another compound),i,i,i,i,i,x,x,x,x,
COc1ccc(CCNCc2ccc(SC)cc2)cc1,i,i,i,i,i,x,x,x,x,
Cc1ccc(-n2c(C)nc3ccccc3c2=O)cc1C,i,i,i,i,7.7*,13%*,i,i,i,
CC(=O)OCC[N+](C)(C)C,i,i,-7.5*!,134*,i,x,i,i,108*,MrgX1 ag confirm=558%*
Cn1c(O)c(C=NCCN2CCOCC2)c(=O)n(C)c1=S,i,i,i,i,i,x,x,x,x,
CCCCCn1c(=O)c(C(=O)Nc2cccc(C)n2)c(O)c2ccccc21,i,i,i,i,i,x,x,x,x,
O=c1cccc2n1C[C@H]1C[C@@H]2CN2CCCC[C@@H]12,i,i,i,i,i,x,x,x,x,
COc1ccc(C(=O)C2CCCN(CCO)C2)c(C)c1 (configuration not stated),i,i,i,i,i,x,x,x,x,
COc1cccc(C2CCN(CC(=O)Nc3cc(Cl)ccc3OC)CC2O)c1 (configuration not stated),i,i,i,i,i,x,x,x,x,
CCCCn1c(=O)c(C(=O)NCc2ccccc2)c(O)c2ccccc21,i,i,i,i,i,x,x,x,x,
CNCCc1ccc(O)c(O)c1,i,i,i,43*,i,x,i,i,i,MrgX1 ag confirm=116%*
COc1ccc(C(=O)c2nc3ccccc3n2C(C)C)cc1,i,i,i,i,6.5*,i,i,i,i,
Cc1ccccc1N1CCN(C2CCCN(C(=O)Cc3c(C)noc3C)C2)CC1 (configuration not stated),i,i,i,i,i,x,x,x,x,
c1ccc([C@@H]2CO2)cc1,i,i,i,i,i,x,x,x,x,
COc1ccccc1-n1c(-c2ccccc2)nc2ccccc2c1=O,x,i,i,x,x,x,x,x,x,
Cc1cc(C)n(-c2ccc(NN=C(C#N)C#N)cc2)n1,i,i,i,88*,i,x,i,i,56*,MrgX1 ag confirm=215%*
CCN(CC)C(=O)c1ccc(NC(=O)c2ccc(-n3cncn3)c([N+](=O)[O-])c2)cc1,i,i,i,i,i,x,x,x,x,
COc1nc2ccccc2c(=O)n1-c1ccc(Cl)cc1,i,i,i,i,12*,i,i,i,i,
O=CNc1ccc(OP(=O)(Oc2ccccc2)Oc2ccccc2)cc1,i,i,i,i,i,x,x,x,x,
O=C(Nc1nc(-c2ccccc2)c(-c2ccccc2)s1)c1ccc(S(=O)(=O)N(CCCl)CCCl)cc1,i,i,i,i,i,x,x,x,x,
Cc1cc(N2C(=O)CC(N3CCC(n4c(=O)[nH]c5ccccc54)CC3)C2=O)no1 (configuration not stated),-5.4*,i,i,i,i,x,i,i,i,MrgX1 ant reconf=i
CCCCOc1nc2ccccc2c(=O)n1-c1ccccc1,i,i,i,i,9.2*,i,i,i,48*,
SMILES,MrgX1 antagonist,RGS4 inh,RGS4 act,MrgX1 agonist,MrgX1 allo act,MrgX1 allo conf,HEK293 Ca flux,HEK293 Ca counter,HEK293 Ca cntr2,others
CCn1cc(/C=c2/sc3n(c2=O)C2c4ccccc4OC(C)(N=3)C2C(=O)OC)c(C)n1 (configuration not stated),i,i,i,i,i,x,x,x,x,
CCN1C(=O)CC(c2cccnc2)=Nc2ccccc21,i,i,i,i,6.4*,i,i,i,i,
O=C(O)c1ccc(-[n+]2c(-c3ccccc3)cc(-c3ccccc3)cc2-c2ccccc2)cc1,i,i,i,i,i,x,x,x,x,
CC1(C)CSC(=NCc2ccccc2)N1,i,i,i,164*,i,x,i,i,129*,MrgX1 ag confirm=677%*
C=C1[C@H]2C[C@H]3[C@H]4N5C[C@]6(C)CCC[C@]47[C@H]([C@H]2O)[C@]3(C[C@]5(O)[C@H]67)[C@@H]1O,i,i,i,i,i,x,x,x,x,
CCOC(=O)C1=C(N)Oc2c(c(=O)oc3ccccc23)C12C(=O)N(C)c1ccccc12 (configuration not stated),i,i,i,i,8.5*,16%*,i,i,i,
CC1(C)CN=C(NCc2ccccc2)S1,i,i,i,i,6.4*,i,i,i,i,
CCOC(=O)C1=C(N)Oc2cc(C)oc(=O)c2C12C(=O)N1c3c(cccc32)C(C)=CC1(C)C (configuration not stated),i,i,i,i,9.2*,i,i,i,87*,
COc1nc2ccccc2c(=O)n1-c1ccc(C)cc1,i,i,i,i,18*,i,i,i,i,
CC1OC(C[N+](C)(C)C)CC1O (configuration not stated),i,x,x,80*,i,x,i,i,104*,MrgX1 ag confirm=502%*

# From PubChem
